Measured values as given in PMC10731006 (Heliyon, 2023).
Converted amounts (≈) assume the structure as drawn. “Also recorded” adds a separate entry of the source.

Experiments:
[1] = DPPH radical scavenging assay
B. subtilis (ATCC 6633) [2] = assay: Agar diffusion test, B. subtilis; assay type: cell-based; settings: Bacillus subtilis, ATCC6633, read-out: Zone of inhibition BS
[3] = tested on: Pseudomonas aeruginosa (ATCC 13048); assay: Micro-broth dilution assay; assay type: cell-based; settings: ATCC13048, read-out: MIC PA
[4] = tested on: Bacillus cereus (ATCC 11778); assay: Micro-broth dilution assay; assay type: cell-based; settings: ATCC11778, read-out: MIC BC
[5] = tested on: cancer cell lines (U87, MCF-7 and A549) compared to normal cells (HDF); assay: MTT cytotoxicity, cancer cell lines compared to normal cells; assay type: cell-based, human; settings: 96 h treatment
Outline: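 A549 and MCF7 grown in RPMI 1640, HDF and U87 in DMEM, each with 10% FCS, 2 mM L-glutamine, 1% pen-strep, 37 °C, 5% CO2. Cells at 1 × 10^4 cells/ml were adhered overnight, then exposed 96 h to test compound (final 1–600 […] in medium). Controls were blank, untreated, DMSO-matched and cisplatin (1–100 μM/mL). MTT 5 mg/ml for 4 h; DMSO-solubilised formazan read at 540 nm, triplicate. IC50 from curve fitting; selectivity index = HDF IC50 / cancer-line IC50.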

[6] = tested on: glioblastoma (U-87 MG) cells; assay: MTT cytotoxicity assay, U-87 MG; assay type: cell-based, human; settings: for IC50: Homo sapiens, U-87 MG, 96 h, read-out: IC50 U87; for SI U87 (selectivity index): IC50 in HDF / IC50 in U87, 96 h
Outline: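 U-87 MG cells were cultured in DMEM with 10% FCS, 2 mM L-glutamine and 1% penicillin-streptomycin at 37 °C, 5% CO2. Seeding was 1 × 10^4 cells/ml; after overnight adherence, test compound diluted in medium (six final levels, 1–600) was applied for 96 h alongside DMSO-matched and cisplatin controls. Read-out: MTT 5 mg/ml for 4 h, DMSO solubilisation, A540, in triplicate, IC50 fitted. SI = IC50 in HDF / IC50 in U87.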

[7] = tested on: breast cancer (MCF7) cells; assay: MTT cytotoxicity assay, MCF7; assay type: cell-based, human; settings: for IC50: Homo sapiens, MCF7, 96 h, read-out: IC50 MCF-7; for SI MCF-7 (selectivity index): IC50 in HDF / IC50 in MCF-7, 96 h
Outline: (§1)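 Cells were grown in RPMI 1640 with 10% FCS, 2 mM L-glutamine and 1% penicillin-streptomycin at 37 °C under 5% CO2. They were seeded at 1 × 10^4 cells/ml, left overnight to adhere, and exposed 96 h to test compound diluted in medium (six final levels, 1–600), with DMSO-matched and cisplatin controls. MTT at 5 mg/ml was added for 4 h, formazan dissolved in DMSO, and A540 read, in triplicate. IC50 was fitted from the data. SI = IC50 in HDF / IC50 in this line.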

[8] = tested on: Staphylococcus aureus (ATCC 10145); assay: Micro-broth dilution assay; assay type: cell-based; settings: ATCC10145, read-out: MIC SA
[9] = ABTS radical scavenging assay
B. subtilis (ATCC 6633) [10] = assay: Micro-broth dilution assay; assay type: cell-based; settings: Bacillus subtilis, ATCC6633, read-out: MIC BS
[11] = tested on: Bacillus cereus (ATCC 11778); assay: Agar diffusion test, B. cereus; assay type: cell-based; settings: ATCC11778, read-out: Zone of inhibition BC
[12] = tested on: human dermal fibroblast (HDF, human dermal cell line); assay: MTT cytotoxicity assay, normal cells; assay type: cell-based; settings: Homo sapiens, Fibroblast, 96 h, read-out: IC50 HDF
Outline: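 Human dermal fibroblasts were maintained in DMEM with 10% FCS, 2 mM L-glutamine and 1% penicillin-streptomycin (37 °C, 5% CO2). They were seeded at 1 × 10^4 cells/ml, allowed to adhere overnight, then treated 96 h with serially diluted test compound (six final levels, 1–600) beside DMSO-matched vehicle and cisplatin controls. Then MTT 5 mg/ml was added for 4 h, formazan taken up in DMSO, and absorbance read at 540 nm, in triplicate. IC50 was fitted.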

[13] = tested on: Gram-positive and Gram-negative bacterial test strains; assay: Antibacterial activity, whole panel of test strains; assay type: cell-based
Outline: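 Disc diffusion followed CLSI (2012). Test compound at 10, 50 and 100 μg/disc was loaded on 6-mm blank filter discs laid on Mueller Hinton agar seeded at 10^6 cells/ml. Strains were S. aureus ATCC 10145, B. cereus ATCC 11778, B. subtilis ATCC 6633, P. aeruginosa ATCC 13048 and E. coli ATCC 25922. Inhibition zones were recorded.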

[14] = tested on: Escherichia coli (ATCC 25922); assay: Micro-broth dilution assay; assay type: cell-based; settings: ATCC25922, read-out: MIC EC
[15] = tested on: non-small cell lung cancer (A549) cells; assay: MTT cytotoxicity assay, A549; assay type: cell-based, human; settings: for IC50: Homo sapiens, A549, 96 h, read-out: IC50 A549; for SI A549 (selectivity index): IC50 in HDF / IC50 in A549, 96 h
Outline: as §1

[16] = tested on: Pseudomonas aeruginosa (ATCC 13048); assay: Agar diffusion test, P. aeruginosa; assay type: cell-based; settings: ATCC13048, read-out: Zone of inhibition PA
[17] = tested on: Escherichia coli (ATCC 25922); assay: Agar diffusion test, E. coli; assay type: cell-based; settings: ATCC25922, read-out: Zone of inhibition EC

Row | Compound | IC50 ± SD, DPPH [1] [µg/mL] | MIC [3] [µg/mL] | MIC [4] [µg/mL] | MIC [8] [µg/mL] | IC50 ± SD, ABTS [9] [µg/mL] | MIC (B. subtilis (ATCC 6633) [10]) [µg/mL] | % inhibition ±SD, DPPH ([1]; 10 μg/ml) [%] | % inhibition ±SD, DPPH ([1]; 25 μg/ml) [%] | % inhibition ±SD, DPPH ([1]; 50 μg/ml) [%] | % inhibition ±SD, DPPH ([1]; 100 μg/ml) [%] | IC50 [6] [µM] | SI U87 (selectivity index) [6] | IC50 [7] [µM] | SI MCF-7 (selectivity index) [7] | % inhibition ±SD, ABTS ([9]; 5 μg/ml) [%] | % inhibition ±SD, ABTS ([9]; 10 μg/ml) [%] | % inhibition ±SD, ABTS ([9]; 25 μg/ml) [%] | % inhibition ±SD, ABTS ([9]; 50 μg/ml) [%] | % inhibition ±SD, ABTS ([9]; 100 μg/ml) [%] | IC50 [12] [µM] | other results
1 | COC(=O)c1cn(C2CC2)c2cc(N3CCN(C(=O)c4c(C)nnn4Cc4ccc(F)cc4)CC3)c(F)cc2c1=O [Compound 6a, methyl 7-(4-(1-(4-fluorobenzyl)-4-methyl-1H-1,2,3-triazole-5-carbonyl)piperazin-1-yl)-1-cyclopropyl-6-fluoro-4-oxo-1,4-dihydroquinoline-3-carboxylate] | 32.6 ± 2.9 (≈ 57.9 µM) | > 500 | 500 (≈ 889 µM) | > 500 | 17.8 ± 1.1 (≈ 31.6 µM) | 500 (≈ 889 µM) | 40.2 ± 0.4 | 47.2 ± 1.0 | 53.2 ± 0.9 | 63.3 ± 0.8 | 34.6 ± 7.8 | 14.6 | 112 ± 10.1 | 4.5 | 22.7 ± 0.2 | 48.7 ± 0.5 | 53.5 ± 0.3 | 71.1 ± 1.0 | 75.5 ± 0.5 | 504 ± 19.9 | % inhibition ±SD, DPPH ([1]; 5 μg/ml): 27.04 ± 0.2%; zone of inhibition at 100 µg/disc (B. subtilis (ATCC 6633) [2]): 11.3 ± 1.2 mm; zone of inhibition at 300 µg/disc (B. subtilis (ATCC 6633) [2]): 13.1 ± 0.6 mm; zone of inhibition at 500 µg/disc (B. subtilis (ATCC 6633) [2]): 14.6 ± 0.7 mm; cytotoxic / anti-proliferative activity in words [5]: remarkable anti-proliferative activity against all three cell-lines; also recorded: significant cytotoxic activity against all cancer cell lines; zone of inhibition at 100 µg/disc [11]: 12.7 ± 0.6 mm; zone of inhibition at 300 µg/disc [11]: 14.6 ± 0.3 mm; zone of inhibition at 500 µg/disc [11]: 15.3 ± 0.3 mm; antibacterial activity in words [13]: bioactivity against Gram-positive bacterial test strains; MIC [14]: > 500 µg/mL; IC50 [15]: 139 ± 9.3 µM; SI A549 (selectivity index) [15]: 3.6
2 | COC(=O)c1cn(C2CC2)c2cc(N3CCN(C(=O)c4c(C)nnn4Cc4cccc(F)c4)CC3)c(F)cc2c1=O [Compound 6b, methyl 7-(4-(1-(3-fluorobenzyl)-4-methyl-1H-1,2,3-triazole-5-carbonyl)piperazin-1-yl)-1-cyclopropyl-6-fluoro-4-oxo-1,4-dihydroquinoline-3-carboxylate] | 32.4 ± 1.1 (≈ 57.6 µM) | 500 (≈ 889 µM) | > 500 | > 500 | 35.3 ± 1.6 (≈ 62.7 µM) | > 500 | 18.9 ± 0.3 | 40.6 ± 0.9 | 58.5 ± 0.6 | 84.1 ± 0.2 | 1.2 ± 0.8 | 142.3 | 10.6 ± 2.3 | 16.1 | 11.8 ± 0.5 | 28.3 ± 0.4 | 43.4 ± 0.3 | 53.9 ± 0.8 | 72.9 ± 0.5 | 171 ± 8.1 | zone of inhibition at 100 µg/disc [16]: 12.3 ± 0.7 mm; zone of inhibition at 300 µg/disc [16]: 13.6 ± 0.6 mm; zone of inhibition at 500 µg/disc [16]: 15.3 ± 0.3 mm; cytotoxic / anti-proliferative activity in words [5]: remarkable anti-proliferative activity against all three cell-lines; also recorded: significant cytotoxic activity against all cancer cell lines; antibacterial activity in words [13]: activity against Gram-negative ones without inhibiting the Gram-positive test strains; MIC [14]: 500 µg/mL (≈ 889 µM); zone of inhibition at 100 µg/disc [17]: 10.6 ± 1.2 mm; zone of inhibition at 300 µg/disc [17]: 13.3 ± 1.5 mm; zone of inhibition at 500 µg/disc [17]: 14.7 ± 0.6 mm; IC50 [15]: 29.4 ± 6.2 µM; SI A549 (selectivity index) [15]: 5.8
3 | COC(=O)c1cn(C2CC2)c2cc(N3CCN(C(=O)c4c(C)nnn4-c4ccc(F)cc4)CC3)c(F)cc2c1=O [Compound 6f, methyl 7-(4-(1-(4-fluorophenyl)-4-methyl-1H-1,2,3-triazole-5-carbonyl)piperazin-1-yl)-1-cyclopropyl-6-fluoro-4-oxo-1,4-dihydroquinoline-3-carboxylate] | 56.2 ± 2.1 (≈ 102 µM) | > 500 | > 500 | > 500 | 39.2 ± 2.1 (≈ 71.5 µM) | > 500 | 20.7 ± 0.8 | 39.5 ± 0.5 | 48.9 ± 0.4 | 66.9 ± 0.3 | 7.9 ± 2.3 | 18 | 10.6 ± 3 | 13.3 | 13.3 ± 0.6 | 29.7 ± 0.7 | 46.1 ± 0.1 | 54.1 ± 0.7 | 64.2 ± 0.4 | 142 ± 4.1 | % inhibition ±SD, DPPH ([1]; 5 μg/ml): 10.6 ± 0.9%; cytotoxic / anti-proliferative activity in words [5]: significant cytotoxic activity against only U-87 and MCF-7 cancer cell lines; antibacterial activity in words [13]: deprived of any antibacterial activity; MIC [14]: > 500 µg/mL; IC50 [15]: 104 ± 4.5 µM; SI A549 (selectivity index) [15]: 1.4

Now from value to compound, other results behind:

Row | IC50 ± SD, DPPH [1] [µg/mL] | MIC [3] [µg/mL] | MIC [4] [µg/mL] | MIC [8] [µg/mL] | IC50 ± SD, ABTS [9] [µg/mL] | MIC (B. subtilis (ATCC 6633) [10]) [µg/mL] | Compound | % inhibition ±SD, DPPH ([1]; 10 μg/ml) [%] | % inhibition ±SD, DPPH ([1]; 25 μg/ml) [%] | % inhibition ±SD, DPPH ([1]; 50 μg/ml) [%] | % inhibition ±SD, DPPH ([1]; 100 μg/ml) [%] | IC50 [6] [µM] | SI U87 (selectivity index) [6] | IC50 [7] [µM] | SI MCF-7 (selectivity index) [7] | % inhibition ±SD, ABTS ([9]; 5 μg/ml) [%] | % inhibition ±SD, ABTS ([9]; 10 μg/ml) [%] | % inhibition ±SD, ABTS ([9]; 25 μg/ml) [%] | % inhibition ±SD, ABTS ([9]; 50 μg/ml) [%] | % inhibition ±SD, ABTS ([9]; 100 μg/ml) [%] | IC50 [12] [µM] | other results
4 | 18.5 ± 1.6 (≈ 32.1 µM) | > 500 | > 500 | > 500 | 24.2 ± 1.0 (≈ 42 µM) | > 500 | COC(=O)c1cn(C2CC2)c2cc(N3CCN(C(=O)c4c(C)nnn4-c4ccc([N+](=O)[O-])cc4)CC3)c(F)cc2c1=O [Compound 6e, methyl 7-(4-(1-(4-nitrophenyl)-4-methyl-1H-1,2,3-triazole-5-carbonyl)piperazin-1-yl)-1-cyclopropyl-6-fluoro-4-oxo-1,4-dihydroquinoline-3-carboxylate] | 33.8 ± 0.5 | 54.5 ± 0.4 | 60.7 ± 0.8 | 67.9 ± 0.6 | 45 ± 7.1 | 1.8 | 58.6 ± 5.9 | 1.4 | 14.9 ± 1.4 | 37.0 ± 0.2 | 50.3 ± 0.5 | 71.2 ± 0.2 | 74.3 ± 0.4 | 83 ± 5.8 | % inhibition ±SD, DPPH ([1]; 5 μg/ml): 17.1 ± 0.6%; zone of inhibition at 100 µg/disc (B. subtilis (ATCC 6633) [2]): 9.6 ± 0.6 mm; zone of inhibition at 300 µg/disc (B. subtilis (ATCC 6633) [2]): 13.1 ± 0.3 mm; zone of inhibition at 500 µg/disc (B. subtilis (ATCC 6633) [2]): 14.3 ± 0.6 mm; zone of inhibition at 100 µg/disc [11]: 10.3 ± 0.6 mm; zone of inhibition at 300 µg/disc [11]: 11.3 ± 0.6 mm; zone of inhibition at 500 µg/disc [11]: 13.3 ± 0.6 mm; MIC [14]: > 500 µg/mL; IC50 [15]: 79 ± 4.7 µM; SI A549 (selectivity index) [15]: 1.1
5 | 5.2 ± 0.3 (≈ 20.8 µM) |  |  |  | 2.7 ± 0.2 (≈ 10.8 µM) |  | Cc1c(C)c2c(c(C)c1O)CCC(C)(C(=O)O)O2 (stereo not shown) [Trolox®, reference compound] |  |  |  |  |  |  |  |  |  |  |  |  |  |  | 
